Measurements from ChEMBL document CHEMBL4177755, “Combating Drug-Resistant Fungi with Novel Imperfectly Amphipathic Palindromic Peptides” (J Med Chem, 2018).
In brackets after ≈: the same amount, converted by molar mass.

Columns and labels:
Candida albicans [1] = assay: Fungicidal activity against fluconazole-resistant Candida albicans 56214 after 96 hrs; assay type: functional; details: Candida albicans, 56214, 96 h; read-out: MFC99.9
Summary of the method: (§1)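 After the 48 h, 28 °C broth microdilution in MOPS-buffered RPMI 1640 (inoculum (0.5−1) × 10^3 CFU/mL), 50 μL from each well was plated on YM agar for a further 48 h at 28 °C. MFC is the lowest concentration killing at least 99.9% of cells. Triplicate, three biological replicates.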

Escherichia coli [2] = assay: Bactericidal activity against Escherichia coli 1005; assay type: functional; details: read-out: MBC99.9
Summary of the method: (§2)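 Wells from the 24 h, 37 °C MHB microdilution plates (bacteria at a final (0.5−1) × 10^5 CFU/mL; peptide diluted in 0.2% BSA) were plated on agar and incubated overnight. MBC is the lowest concentration killing >99.9% of cells. Each test was reproduced at least 3 times.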

[3] = system: Staphylococcus epidermidis; assay: Antibacterial activity against Staphylococcus epidermidis ATCC 12228 after 24 hrs; assay type: functional; details: ATCC 12228, 24 h
Summary of the method: (§3)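 Broth microdilution. Mid-log bacteria in MHB at a final (0.5−1) × 10^5 CFU/mL were mixed with equal volumes of peptide serially diluted in 0.2% BSA. Plates were incubated 24 h at 37 °C and read at A492. MIC is the lowest concentration inhibiting 95% of growth. Each test was repeated at least 3 times.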

Candida albicans [4] = assay: Fungicidal activity against Candida albicans 14936 after 96 hrs; assay type: functional; details: Candida albicans, 14936, 96 h; read-out: MFC99.9; summary of the method: as §1
Candida albicans [5] = assay: Fungicidal activity against fluconazole-resistant Candida albicans 17546 after 96 hrs; assay type: functional; details: Candida albicans, 17546, 96 h; read-out: MFC99.9; summary of the method: as §1
Escherichia coli [6] = assay: Antibacterial activity against Escherichia coli ATCC 25922 after 18 hrs in presence of MgCl2 by broth dilution method; assay type: functional; details: ATCC 25922, 18 h
Escherichia coli [7] = assay: Antibacterial activity against Escherichia coli ATCC 25922 after 24 hrs; assay type: functional; details: ATCC 25922, 24 h; summary of the method: as §3
Staphylococcus aureus [8] = assay: Antibacterial activity against Staphylococcus aureus ATCC 25923 after 24 hrs; assay type: functional; details: ATCC 25923, 24 h
Summary of the method: (§4)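 Modified NCCLS broth microdilution. Mid-log bacteria at (0.5−1) × 10^5 CFU/mL in MHB were mixed 1:1 with peptide serially diluted in 0.2% BSA and incubated 24 h at 37 °C. Absorbance was read at 492 nm; MIC is the lowest concentration inhibiting 95% of growth. At least 3 repeats.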

Candida albicans [9] = assay: Antifungal activity against fluconazole-resistant Candida albicans 56214 after 48 hrs by broth microdilution method; assay type: functional; details: Candida albicans, 56214, 48 h
Summary of the method: (§5)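 Modified CLSI M27-A2 broth microdilution. Yeast at (0.5−1) × 10^3 CFU/mL in MOPS-buffered RPMI 1640 was mixed 1:1 with peptide serially diluted in 0.2% BSA and incubated 48 h at 28 °C. Absorbance was read at 492 nm; MIC is the lowest concentration inhibiting 95% of growth. Triplicate, three biological replicates.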

Escherichia coli [10] = assay: Antibacterial activity against Escherichia coli ATCC 25922 after 18 hrs in presence of NH4Cl by broth dilution method; assay type: functional; details: ATCC 25922, 18 h
Candida albicans [11] = assay: Antifungal activity against Candida albicans cgmcc 2.2086 in presence of KCl by broth dilution method; assay type: functional
Candida albicans [12] = assay: Antifungal activity against Candida albicans SP3903 after 48 hrs by broth microdilution method; assay type: functional; details: SP3903, 48 h; summary of the method: as §5
Candida albicans [13] = assay: Fungicidal activity against Candida albicans SP3931 after 96 hrs; assay type: functional; details: SP3931, 96 h, read-out: MFC99.9; summary of the method: as §1
Salmonella typhimurium [14] = assay: Antibacterial activity against Salmonella typhimurium ATCC 14028 after 24 hrs; assay type: functional, Salmonella enterica subsp. enterica serovar Typhimurium; details: Salmonella enterica, ATCC 14028, 24 h; summary of the method: as §3
Escherichia coli [15] = assay: Antibacterial activity against Escherichia coli ATCC 25922 after 18 hrs in presence of CaCl2 by broth dilution method; assay type: functional; details: ATCC 25922, 18 h
Escherichia coli [16] = assay: Bactericidal activity against Escherichia coli ATCC 25922; assay type: functional; details: read-out: MBC99.9; summary of the method: as §2
Candida albicans [17] = assay: Antifungal activity against Candida albicans isolated from alveolar fluid after 48 hrs by broth microdilution method; assay type: functional; summary of the method: as §5
Escherichia coli [18] = assay: Antibacterial activity against Escherichia coli ATCC 25922 after 18 hrs in presence of KCl by broth dilution method; assay type: functional; details: ATCC 25922, 18 h
Staphylococcus aureus [19] = assay: Antibacterial activity against Staphylococcus aureus ATCC 29213 after 24 hrs; assay type: functional; details: ATCC 29213, 24 h; summary of the method: as §4
Candida albicans [20] = assay: Antifungal activity against Candida albicans SP3876 after 48 hrs by broth microdilution method; assay type: functional; details: SP3876, 48 h; summary of the method: as §5
Staphylococcus aureus [21] = assay: Antibacterial activity against methicillin-resistant Staphylococcus aureus ATCC 4330 after 24 hrs; assay type: functional; details: ATCC 4330, 24 h; summary of the method: as §4
Escherichia coli [22] = assay: Antibacterial activity against Escherichia coli ATCC 25922 after 18 hrs in presence of FeCl3 by broth dilution method; assay type: functional; details: ATCC 25922, 18 h
Candida albicans [23] = assay: Antifungal activity against Candida albicans SP3931 after 48 hrs by broth microdilution method; assay type: functional; details: SP3931, 48 h; summary of the method: as §5
Candida parapsilosis = assay: Antifungal activity against Candida parapsilosis cgmcc 2.3989 after 48 hrs by broth microdilution method; assay type: functional; details: Lodderomyces parapsilosis, cgmcc 2.3989, 48 h
Summary of the method: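 Modified CLSI M27-A2 broth microdilution. Yeast were suspended in MOPS-buffered RPMI 1640 at a final (0.5−1) × 10^3 CFU/mL and mixed 1:1 with peptide serially diluted in 0.2% BSA. Plates were incubated 48 h at 28 °C and read at A492. MIC is the lowest concentration giving 95% inhibition. Run in triplicate with three biological replicates.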

[24] = Cytotoxicity against mouse RAW264.7 cells assessed as cell viability at 2 to 64 uM after 24 hrs by MTT assay relative to control; assay type: cell-based; details: read-out: Activity
Summary of the method: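 MTT viability assay. RAW264.7 or HEK293T cells at (1.0−2.0) × 10^5 per well were exposed to a peptide concentration series for 24 h at 37 °C in 5% CO2. MTT was then added at 0.5 mg/mL final for 4 h; formazan was dissolved in DMSO and read at 570 nm. Results average three independent trials.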

Candida albicans [25] = assay: Fungicidal activity against Candida albicans cgmcc 2.2086 after 96 hrs; assay type: functional; details: cgmcc 2.2086, 96 h, read-out: MFC99.9; summary of the method: as §1
Salmonella typhimurium [26] = assay: Bactericidal activity against Salmonella typhimurium ATCC 14028; assay type: functional, Salmonella enterica subsp. enterica serovar Typhimurium; details: Salmonella enterica, read-out: MBC99.9; summary of the method: as §2
Escherichia coli [27] = assay: Antibacterial activity against Escherichia coli ATCC 25922 after 18 hrs in presence of NaCl by broth dilution method; assay type: functional; details: ATCC 25922, 18 h
Candida albicans [28] = assay: Fungicidal activity against fluconazole-resistant Candida albicans 56452 after 96 hrs; assay type: functional; details: Candida albicans, 56452, 96 h; read-out: MFC99.9; summary of the method: as §1
Candida albicans [29] = assay: Antifungal activity against Candida albicans cgmcc 2.2086 in presence of MgCl2 by broth dilution method; assay type: functional
Candida albicans [30] = assay: Fungicidal activity against Candida albicans 58288 after 96 hrs; assay type: functional; details: Candida albicans, 58288, 96 h; read-out: MFC99.9; summary of the method: as §1
Candida albicans [31] = assay: Antifungal activity against Candida albicans cgmcc 2.2086 in presence of FeCl3 by broth dilution method; assay type: functional
Candida albicans [32] = assay: Antifungal activity against Candida albicans 14936 after 48 hrs by broth microdilution method; assay type: functional; details: Candida albicans, 14936, 48 h; summary of the method: as §5

Molecule | MFC (Candida albicans [1]) [µM] | MBC (Escherichia coli [2]) [µM] | MIC95 [3] [µM] | MFC (Candida albicans [4]) [µM] | MFC (Candida albicans [5]) [µM] | MIC95 (Escherichia coli [7]) [µM] | MIC95 (Staphylococcus aureus [8]) [µM] | MIC95 (Candida albicans [9]) [µM] | MIC (Candida albicans [11]) [µM] | MIC95 (Candida albicans [12]) [µM] | MFC (Candida albicans [13]) [µM] | MIC95 (Salmonella typhimurium [14]) [µM] | MBC (Escherichia coli [16]) [µM] | MIC95 (Candida albicans [17]) [µM] | MIC95 (Staphylococcus aureus [19]) [µM] | MIC95 (Candida albicans [20]) [µM] | MIC95 (Staphylococcus aureus [21]) [µM] | MIC95 (Candida albicans [23]) [µM] | MIC95 (Candida parapsilosis) [µM] | MFC (Candida albicans [25]) [µM] | other results
H-RFRFFFRFR-NH2 | 16 | 8 | 4 | 8 | 4 | 4 | 4 | 8 | 32 | 4 | 16 | 4 | 8 | 8 | 4 | 8 | 4 | 8 | 16 | 16 | MIC (Escherichia coli [6]): 2 µM; MIC (Escherichia coli [10]): 4 µM; MIC (Escherichia coli [15]): 4 µM; MIC (Escherichia coli [18]): 4 µM; MIC (Escherichia coli [22]): 4 µM; viability at 24 h, up to 64 µM [24]: 70 to 80%; MBC (Salmonella typhimurium [26]): 8 µM; MIC (Escherichia coli [27]): 4 µM; MFC (Candida albicans [28]): 4 µM; MIC (Candida albicans [29]): 16 µM; MFC (Candida albicans [30]): 16 µM; MIC (Candida albicans [31]): 8 µM; MIC95 (Candida albicans [32]): 8 µM
CC[C@H](C)[C@H](NC(=O)CN)C(=O)NCC(=O)N[C@@H](C)C(=O)N[C@H](C(=O)N[C@@H](CC(C)C)C(=O)N[C@@H](CCCCN)C(=O)N[C@H](C(=O)N[C@@H](CC(C)C)C(=O)N[C@H](C(=O)N[C@H](C(=O)NCC(=O)N[C@@H](CC(C)C)C(=O)N1CCC[C@H]1C(=O)N[C@@H](C)C(=O)N[C@@H](CC(C)C)C(=O)N[C@H](C(=O)N[C@@H](CO)C(=O)N[C@@H](Cc1c[nH]c2ccccc12)C(=O)N[C@H](C(=O)N[C@@H](CCCCN)C(=O)N[C@@H](CCCNC(=N)N)C(=O)N[C@@H](CCCCN)C(=O)N[C@@H](CCCNC(=N)N)C(=O)N[C@@H](CCC(N)=O)C(=O)N[C@@H](CCC(N)=O)C(N)=O)[C@@H](C)CC)[C@@H](C)CC)[C@@H](C)O)[C@@H](C)O)C(C)C)C(C)C [MELITTIN] | 4 (≈ 11.4 µg/mL) | 2 (≈ 5.69 µg/mL) | 0.5 (≈ 1.42 µg/mL) | 8 (≈ 22.8 µg/mL) | 8 (≈ 22.8 µg/mL) | 2 (≈ 5.69 µg/mL) | 4 (≈ 11.4 µg/mL) | 4 (≈ 11.4 µg/mL) | 4 | 4 (≈ 11.4 µg/mL) | 8 (≈ 22.8 µg/mL) | 1 (≈ 2.85 µg/mL) | 2 (≈ 5.69 µg/mL) | 4 (≈ 11.4 µg/mL) | 8 (≈ 22.8 µg/mL) | 4 (≈ 11.4 µg/mL) | 1 (≈ 2.85 µg/mL) | 8 (≈ 22.8 µg/mL) | 2 (≈ 5.69 µg/mL) | 8 (≈ 22.8 µg/mL) | MBC (Salmonella typhimurium [26]): 2 µM (≈ 5.69 µg/mL); MFC (Candida albicans [28]): 8 µM (≈ 22.8 µg/mL); MIC (Candida albicans [29]): 4 µM; MFC (Candida albicans [30]): 4 µM (≈ 11.4 µg/mL); MIC (Candida albicans [31]): 4 µM; MIC95 (Candida albicans [32]): 4 µM (≈ 11.4 µg/mL)
